These results are taken from paper PMC9749463 (European Journal of Pharmacology, 2021).

Like-named read-outs stand apart in the source and are kept apart here.

Data set [1] concerns Kir2.1. As to conditions: read-out: IC50 Kir2.1 outward component; ref Rodriguez-Menchaca et al., 2008; cited from earlier work.
The test system of another data set is human recombinant NaV1.5. The following applies: 30 μM, manual patch-clamp; ref Crumb et al., 2016; cited from earlier work. For orientation: The patch-clamp technique gives a direct electrical read-out from membranes.
The test system of the next data set is human recombinant CaV1.2. As to conditions: 30 μM, manual patch-clamp; ref Crumb et al., 2016; cited from earlier work.
Data set [2] has as its target T1, Kir2.1 (Homo sapiens, UniProt P63252).
T1 sequence (P63252 1-427): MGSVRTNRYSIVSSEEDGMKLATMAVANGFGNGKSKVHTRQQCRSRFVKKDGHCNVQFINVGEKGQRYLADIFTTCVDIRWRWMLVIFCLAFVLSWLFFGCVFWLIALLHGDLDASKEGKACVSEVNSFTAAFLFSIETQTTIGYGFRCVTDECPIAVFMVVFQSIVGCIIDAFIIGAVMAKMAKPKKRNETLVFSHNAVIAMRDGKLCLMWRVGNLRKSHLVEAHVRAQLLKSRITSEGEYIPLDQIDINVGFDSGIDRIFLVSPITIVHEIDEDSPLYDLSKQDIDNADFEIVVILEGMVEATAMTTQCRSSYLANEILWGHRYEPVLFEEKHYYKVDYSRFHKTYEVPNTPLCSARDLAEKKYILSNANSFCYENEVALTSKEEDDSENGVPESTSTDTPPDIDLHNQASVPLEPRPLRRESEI
As to conditions: read-out: IC50 Kir2.1; manual patch-clamp; ref Crumb et al., 2016; cited from earlier work.

A further data set concerns human recombinant KV7.1. As to conditions: 30 μM, manual patch-clamp; ref Crumb et al., 2016; cited from earlier work.
For the next data set, the system named is human recombinant KV4.3. As to conditions: 30 μM, manual patch-clamp; ref Crumb et al., 2016; cited from earlier work.
In a further data set the target is CaV1.2/β2/α2δ1 (Homo sapiens, UniProt Q13936). The experiment in a line: automated patch-clamp. It is filed as cell-based. The following applies: CdCl2 0.2 mM, end of recording.
Another data set addresses NaV1.5 (Homo sapiens, UniProt Q14524). Put plainly: automated patch-clamp. It is filed as cell-based. As to conditions: for decrease of NaV1.5 current: up to the highest tested concentration of 90 μM, attributable to current rundown.
Data set [3] deals with human immune-deficiency virus serotype 1. The following applies: human T-cell lines and macrophage hybridoma; ref Chiang et al., 1996; cited from earlier work.
Another data set relates to rabbit Purkinje fibers. Put plainly: current clamp action potential recording on excised rabbit Purkinje fibers. As to conditions: for effect on membrane and AP parameters: 0.3 μM, any beating rate. A digest of the protocol:
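Purkinje fibers came from male New Zealand rabbits (1.7–2.1 kg). They were superfused at 10 mL/min and 36 ± 1 °C with bicarbonate buffer at pH 7.4. APs were recorded with 3 M KCl microelectrodes under pacing at 3, 1 and 0.25 Hz. Test compound (0.3, 3, 10, 30 μM) was applied for 30 min each, ascending, followed by 30 min washout; n = 6. Analysis used ANOVA with Dunnett versus baseline.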

Data set [4] deals with hERG (Homo sapiens, UniProt Q12809). Put plainly: automated patch-clamp. The following applies: ratio of IC50 values. It is filed as cell-based.
The conditions of data set [5]: in vitro; ref McLachlan et al., 1993; cited from earlier work.
In data set [6] the target is T1, Kir2.1. The experiment in a line: automated patch-clamp. It is filed as cell-based. The following applies: levorotatory enantiomer the most potent.
Another data set relates to Plasmodium falciparum. The following applies: isolates grown in human erythrocytes; ref Warhurst et al., 2003; cited from earlier work.
The conditions of data set [7]: ref Wainer et al., 1994; cited from earlier work.
The conditions of data set [8]: HCQ monotherapy, meta-analysis of 28 clinical studies; ref Oscanoa et al., 2020; cited from earlier work.
In data set [9] the test system is Kir2.1. The following applies: read-out: IC50 Kir2.1; QPatch II platform; ref Okada et al., 2021; cited from earlier work.
The conditions of data set [10]: ref Carlsson et al., 2020; cited from earlier work.
In data set [11] the test system is hERG. The following applies: read-out: IC50 hERG; QPatch II platform; ref Okada et al., 2021; cited from earlier work. (The hERG channel carries a current that helps repolarise heart muscle cells.)
Data set [12] deals with human adult cardiomyocytes. As to conditions: potassium in buffer decreased from 4 mM to 2.5 mM; ref Jordaan et al., 2021; cited from earlier work.
Another data set has as its target KV7.1/minK (Homo sapiens, UniProt P51787). Put plainly: automated patch-clamp. Type of data set: cell-based.
In the next data set the target is T2, KV4.3/KChIP2.2 (Homo sapiens, UniProt Q9UK17).
T2 sequence (Q9UK17 1-655): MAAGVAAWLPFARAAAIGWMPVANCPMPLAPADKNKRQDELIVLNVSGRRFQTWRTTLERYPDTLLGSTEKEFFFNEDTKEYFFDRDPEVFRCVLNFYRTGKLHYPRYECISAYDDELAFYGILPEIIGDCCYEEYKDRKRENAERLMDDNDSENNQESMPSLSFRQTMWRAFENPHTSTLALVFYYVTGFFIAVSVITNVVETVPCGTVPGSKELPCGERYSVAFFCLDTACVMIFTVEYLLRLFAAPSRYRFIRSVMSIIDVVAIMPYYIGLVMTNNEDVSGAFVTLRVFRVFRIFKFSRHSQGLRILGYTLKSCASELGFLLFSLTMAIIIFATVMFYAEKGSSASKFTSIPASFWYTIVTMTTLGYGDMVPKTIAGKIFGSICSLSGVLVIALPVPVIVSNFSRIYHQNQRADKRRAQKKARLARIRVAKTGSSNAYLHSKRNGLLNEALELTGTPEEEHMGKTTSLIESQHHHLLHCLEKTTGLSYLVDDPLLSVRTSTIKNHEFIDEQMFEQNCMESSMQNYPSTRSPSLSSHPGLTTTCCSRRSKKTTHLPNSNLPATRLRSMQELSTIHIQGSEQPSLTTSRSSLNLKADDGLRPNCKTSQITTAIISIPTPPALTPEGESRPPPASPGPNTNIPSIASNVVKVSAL
T2 sequence (Q9NS61 1-252 isoform Q9NS61-2 partner): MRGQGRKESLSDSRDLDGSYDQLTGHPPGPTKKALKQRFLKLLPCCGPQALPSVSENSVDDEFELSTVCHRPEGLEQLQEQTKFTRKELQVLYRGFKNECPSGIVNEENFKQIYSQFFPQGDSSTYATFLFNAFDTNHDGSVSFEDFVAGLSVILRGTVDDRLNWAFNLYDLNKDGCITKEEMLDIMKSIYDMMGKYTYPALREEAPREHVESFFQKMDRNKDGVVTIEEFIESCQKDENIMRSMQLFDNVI
Put plainly: automated patch-clamp. It is filed as cell-based. A digest of the protocol: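 CHO cells constitutively expressing human KV4.3/KChIP2.2 were whole-cell recorded at room temperature. Cells were held at −80 mV and stepped to +20 mV with 500 ms pulses. Test compound was applied at six cumulative ascending concentrations up to 90 μM in 0.3% or 1% DMSO with 1% Pluronic F-68. Leak was removed with 30 μM SKF-96365. Integral charge was normalized to pre-drug, and IC50 was fitted sigmoidally (0–100% constrained) with 95% CI.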

NaV1.5, sequence (Q14524 whole entry): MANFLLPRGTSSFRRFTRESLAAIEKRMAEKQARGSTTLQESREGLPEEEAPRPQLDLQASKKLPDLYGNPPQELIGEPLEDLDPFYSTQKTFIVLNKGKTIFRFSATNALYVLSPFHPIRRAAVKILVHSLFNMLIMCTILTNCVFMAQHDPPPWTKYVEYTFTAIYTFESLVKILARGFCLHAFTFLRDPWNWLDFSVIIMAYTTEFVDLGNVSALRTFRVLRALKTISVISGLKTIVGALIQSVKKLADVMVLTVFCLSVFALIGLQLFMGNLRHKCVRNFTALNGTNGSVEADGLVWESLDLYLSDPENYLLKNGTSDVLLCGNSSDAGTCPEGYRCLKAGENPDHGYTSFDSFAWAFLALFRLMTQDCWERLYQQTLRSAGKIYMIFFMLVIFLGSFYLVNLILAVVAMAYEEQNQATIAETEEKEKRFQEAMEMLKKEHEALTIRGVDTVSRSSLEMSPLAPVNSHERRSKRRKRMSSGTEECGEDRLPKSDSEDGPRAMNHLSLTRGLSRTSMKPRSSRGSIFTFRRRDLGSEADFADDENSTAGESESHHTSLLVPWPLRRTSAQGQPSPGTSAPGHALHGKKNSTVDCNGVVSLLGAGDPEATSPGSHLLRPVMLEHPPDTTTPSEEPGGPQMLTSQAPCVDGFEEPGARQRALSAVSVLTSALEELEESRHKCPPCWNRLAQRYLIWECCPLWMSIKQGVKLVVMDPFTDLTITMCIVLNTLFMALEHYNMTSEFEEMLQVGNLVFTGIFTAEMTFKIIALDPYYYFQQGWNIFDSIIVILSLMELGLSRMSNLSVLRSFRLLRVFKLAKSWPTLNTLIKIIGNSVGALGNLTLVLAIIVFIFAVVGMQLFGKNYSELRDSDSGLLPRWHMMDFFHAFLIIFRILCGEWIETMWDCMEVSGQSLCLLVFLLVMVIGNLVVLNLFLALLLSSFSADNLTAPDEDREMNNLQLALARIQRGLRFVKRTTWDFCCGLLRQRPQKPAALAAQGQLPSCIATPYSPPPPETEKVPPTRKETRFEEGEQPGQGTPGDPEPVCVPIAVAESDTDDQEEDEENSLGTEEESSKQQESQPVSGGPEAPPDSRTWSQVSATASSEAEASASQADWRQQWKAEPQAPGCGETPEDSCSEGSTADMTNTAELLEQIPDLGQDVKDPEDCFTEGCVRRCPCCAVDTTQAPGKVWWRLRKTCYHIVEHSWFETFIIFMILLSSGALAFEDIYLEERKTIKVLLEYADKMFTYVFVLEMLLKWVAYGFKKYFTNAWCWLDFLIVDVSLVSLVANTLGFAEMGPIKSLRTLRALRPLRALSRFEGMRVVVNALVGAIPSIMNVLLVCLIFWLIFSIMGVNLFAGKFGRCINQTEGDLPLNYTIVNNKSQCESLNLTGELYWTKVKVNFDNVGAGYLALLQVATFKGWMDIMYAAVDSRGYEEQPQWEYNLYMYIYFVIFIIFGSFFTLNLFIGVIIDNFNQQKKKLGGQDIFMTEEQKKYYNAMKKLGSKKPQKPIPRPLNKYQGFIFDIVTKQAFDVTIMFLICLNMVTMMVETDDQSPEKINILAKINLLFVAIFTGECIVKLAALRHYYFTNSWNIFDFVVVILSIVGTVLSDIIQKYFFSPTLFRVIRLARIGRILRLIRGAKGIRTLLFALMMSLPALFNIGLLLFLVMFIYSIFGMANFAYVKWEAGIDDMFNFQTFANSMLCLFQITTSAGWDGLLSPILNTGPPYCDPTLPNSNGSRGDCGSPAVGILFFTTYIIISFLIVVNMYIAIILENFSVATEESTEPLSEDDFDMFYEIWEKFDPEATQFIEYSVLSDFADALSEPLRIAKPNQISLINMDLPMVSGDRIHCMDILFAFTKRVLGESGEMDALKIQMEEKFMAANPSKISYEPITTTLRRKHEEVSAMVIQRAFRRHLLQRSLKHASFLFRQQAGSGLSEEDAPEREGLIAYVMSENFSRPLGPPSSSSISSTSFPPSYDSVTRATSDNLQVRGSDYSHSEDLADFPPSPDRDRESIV
KV7.1/minK, sequence (P51787 whole entry): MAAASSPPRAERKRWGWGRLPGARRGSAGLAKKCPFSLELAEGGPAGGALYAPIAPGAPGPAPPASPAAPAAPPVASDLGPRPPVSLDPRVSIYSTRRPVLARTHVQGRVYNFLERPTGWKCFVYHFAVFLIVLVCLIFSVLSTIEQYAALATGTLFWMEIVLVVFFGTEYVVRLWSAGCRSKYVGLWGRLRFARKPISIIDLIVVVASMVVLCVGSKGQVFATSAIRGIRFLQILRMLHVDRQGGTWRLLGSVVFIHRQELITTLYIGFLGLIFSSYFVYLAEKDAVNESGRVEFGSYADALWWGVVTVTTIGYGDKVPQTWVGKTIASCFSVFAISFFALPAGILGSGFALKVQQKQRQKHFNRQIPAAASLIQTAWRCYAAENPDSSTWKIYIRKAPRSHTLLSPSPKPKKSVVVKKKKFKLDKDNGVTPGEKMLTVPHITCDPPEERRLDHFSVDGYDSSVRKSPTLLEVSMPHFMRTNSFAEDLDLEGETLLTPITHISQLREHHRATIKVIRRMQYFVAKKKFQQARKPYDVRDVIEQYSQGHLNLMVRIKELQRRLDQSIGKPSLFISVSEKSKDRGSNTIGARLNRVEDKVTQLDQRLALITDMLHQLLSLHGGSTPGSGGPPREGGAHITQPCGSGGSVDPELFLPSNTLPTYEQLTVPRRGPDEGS
hERG (Homo sapiens, UniProt Q12809), sequence (Q12809 whole entry): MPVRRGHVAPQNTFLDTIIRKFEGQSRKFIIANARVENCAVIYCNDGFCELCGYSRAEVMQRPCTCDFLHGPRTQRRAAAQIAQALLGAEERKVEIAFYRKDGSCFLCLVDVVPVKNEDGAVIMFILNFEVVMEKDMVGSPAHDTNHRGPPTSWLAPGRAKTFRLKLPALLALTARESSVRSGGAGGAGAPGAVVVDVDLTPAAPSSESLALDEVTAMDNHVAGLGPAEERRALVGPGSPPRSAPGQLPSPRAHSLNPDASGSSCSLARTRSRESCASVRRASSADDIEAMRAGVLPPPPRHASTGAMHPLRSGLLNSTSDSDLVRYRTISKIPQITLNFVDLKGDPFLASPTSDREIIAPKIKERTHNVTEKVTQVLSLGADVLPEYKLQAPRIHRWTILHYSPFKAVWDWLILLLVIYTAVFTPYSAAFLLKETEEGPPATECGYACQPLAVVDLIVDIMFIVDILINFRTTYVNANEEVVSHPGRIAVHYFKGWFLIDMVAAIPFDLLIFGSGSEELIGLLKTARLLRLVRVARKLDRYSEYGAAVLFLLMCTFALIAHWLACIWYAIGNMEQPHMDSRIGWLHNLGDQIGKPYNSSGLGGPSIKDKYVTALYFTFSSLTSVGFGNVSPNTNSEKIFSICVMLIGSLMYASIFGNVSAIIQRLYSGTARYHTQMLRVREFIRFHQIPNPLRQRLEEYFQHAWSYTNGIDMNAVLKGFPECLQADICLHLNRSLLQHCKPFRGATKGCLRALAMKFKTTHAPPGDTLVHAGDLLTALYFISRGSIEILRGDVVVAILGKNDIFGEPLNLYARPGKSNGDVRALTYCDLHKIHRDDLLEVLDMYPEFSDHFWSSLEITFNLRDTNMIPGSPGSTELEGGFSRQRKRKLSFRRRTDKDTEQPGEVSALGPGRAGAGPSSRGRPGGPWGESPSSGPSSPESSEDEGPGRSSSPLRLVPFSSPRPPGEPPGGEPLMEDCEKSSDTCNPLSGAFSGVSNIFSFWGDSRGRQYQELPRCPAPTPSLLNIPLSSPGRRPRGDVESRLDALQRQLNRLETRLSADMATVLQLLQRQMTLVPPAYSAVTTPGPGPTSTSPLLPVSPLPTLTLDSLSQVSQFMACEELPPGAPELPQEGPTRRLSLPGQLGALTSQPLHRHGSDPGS

The IC50 is the concentration at which inhibition is half-maximal. On to `CCN(CC)CCCC(C)Nc1ccnc2cc(Cl)ccc12` (stereo not drawn) [CQ, chloroquine], for which the figures for the half-inhibitory concentration (IC50) in the data set with Kir2.1 [1] and at Kir2.1 [2] were 9 µM and 11 µM, respectively. Moreover, the “inhibition of NaV1.5” value in the data set on human recombinant NaV1.5 is listed as “less than 20%”. Besides, the “inhibition of CaV1.2” value in the data set with human recombinant CaV1.2 is on record as “less than 20%”. Moreover, the “inhibition of KV7.1” value in the data set with human recombinant KV7.1 is “less than 20%”. The “inhibition of KV4.3” value in the data set on human recombinant KV4.3 is listed as “less than 20%”.
As for `[Cl][Cd][Cl]` [CdCl2], the “effect on CaV1.2 currents” value on CaV1.2/β2/α2δ1 is “inhibited all the currents”.
`CCN(CCO)CCCC(C)Nc1ccnc2cc(Cl)ccc12` (stereo not drawn) [R(-)HCQ]: the “decrease of NaV1.5 current” value at NaV1.5 is “below 10%”. In addition, the “inhibition of HIV-1 replication, comparison of enantiomers” value in data set [3] is recorded as “equipotent”. For the same molecule, in the data set with rabbit Purkinje fibers, the “effect on membrane and AP parameters” value is “neither R(-)HCQ nor S(+)HCQ had a significant effect”. Also, the autogenic activity result in the data set with rabbit Purkinje fibers (10 μM and 30 μM) is “inducing autogenic activity”. Further, in the data set with rabbit Purkinje fibers (30 μM, 60 bpm (1 Hz)), the “decrease of median resting membrane potential” value came out at 20%. Besides, the “increase of AP duration at near complete repolarization (APD90)” value in the data set with rabbit Purkinje fibers (30 μM, 180 bpm, n = 2 readings) turned out to be 25%. Moreover, the “early after depolarizations (EADs)” value with rabbit Purkinje fibers (any concentration and pacing rate) is “no torsadogenic early after depolarizations (EADs) events were observed”. In addition, the “greater potency of R(-)HCQ over S(+)HCQ on hERG” value on hERG [4] is on record as 3.7 fold. For the same molecule, the “free fraction (plasma protein binding)” value in data set [5] is listed as 63%. Besides, the “block-potency ratio of the enantiomers against Kir2.1” value on Kir2.1 [6] is recorded as “two-fold”. In addition, the “inhibition of Plasmodium falciparum proliferation, comparison of enantiomers” value in the data set on Plasmodium falciparum is given as “identical IC50 values”. Further, the “accumulation in ocular tissue” value in data set [7] was “preferential accumulation”.
On to `CCN(CCO)CCCC(C)Nc1ccnc2cc(Cl)ccc12` (stereo not drawn) [HCQ, Hydroxychloroquine], for which the “occurrence of QT-prolongations” value in data set [8] was “below 2%”. Also, the IC50 in the data set on Kir2.1 [9] was 30 µM; in the data set with hERG [11], 17 µM. Also, in data set [10], the “plasma concentrations relative to blood” value is reported as “two-fold lower”. In addition, in [12], the “proarrhythmic risk at reduced potassium” value was “proarrhythmic risk rose significantly”.
In the case of `CC(C)COCC(CN(Cc1ccccc1)c1ccccc1)N1CCCC1` (stereo not drawn) [bepridil], the IC50 turned out to be 2.5 µM against NaV1.5, 7.2 µM against KV7.1/minK and 11 µM against KV4.3/KChIP2.2.
As for `CCN(CCO)CCC[C@H](C)Nc1ccnc2cc(Cl)ccc12` [S(+)HCQ], the “decrease of NaV1.5 current” value at NaV1.5 is “below 10%”. The “inhibition of HIV-1 replication, comparison of enantiomers” value in data set [3] was “equipotent”. Moreover, the “effect on membrane and AP parameters” value with rabbit Purkinje fibers is “neither R(-)HCQ nor S(+)HCQ had a significant effect”. Further, the “abnormal AP exhibiting EADs” value is listed as “one of the six fibers” in the data set with rabbit Purkinje fibers (10 μM, 15 bpm) and “one of the four fibers” in the data set with rabbit Purkinje fibers (30 μM, 15 bpm, fibers that could follow pacing). The “increase of median APD90” value amounted to 56% in the data set on rabbit Purkinje fibers (10 μM, 15 bpm); 34% with rabbit Purkinje fibers (10 μM, 60 bpm); 12% in the data set on rabbit Purkinje fibers (10 μM, 180 bpm). Also, the “median APD90 duration in presence of drug” value amounted to 827 ms in the data set on rabbit Purkinje fibers (10 μM, 15 bpm); 481 ms in the data set on rabbit Purkinje fibers (10 μM, 60 bpm); 246 ms with rabbit Purkinje fibers (10 μM, 180 bpm). Moreover, the “decrease of median resting membrane potential” value with rabbit Purkinje fibers (30 μM, 180 bpm (3 Hz)) is on record as 11%. Besides, the “autogenic activity escaping electrical pacing” value in the data set on rabbit Purkinje fibers (30 μM, all rates) is given as “two out of six fibers”. Besides, the “free fraction (plasma protein binding)” value in [5] is listed as 36%. Moreover, the “inhibition of Plasmodium falciparum proliferation, comparison of enantiomers” value in the data set with Plasmodium falciparum is “identical IC50 values”.
